Test results as given in ChEMBL document CHEMBL3763095, “Naphtho[1',2':4,5]imidazo[1,2-a]pyridine-5,6-diones: Synthesis, enzymatic reduction and cytotoxic activity” (Bioorg Med Chem Lett, 2016).
≈ marks a conversion by molar mass, not a printed value.

What was measured:
[1] = tested on: A549; experiment: Cytotoxicity against human A549 cells expressing NQO1 assessed as cell viability after 24 hrs by MTT assay; assay type: functional; settings: A549, 24 h, read-out: LC50 (the source's name)
Procedure, shortened: (§1)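 Cells exposed to the quinones for 24 h, then survival read by MTT assay. Viability expressed as percent of solvent-treated control cells. LC50 (concentration causing 50% lethal effect) obtained from logistic dose-response curves.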

[2] = tested on: MCF7; experiment: Cytotoxicity against human MCF7 cells expressing NQO1 assessed as cell viability after 24 hrs by MTT assay; assay type: functional; settings: MCF7, 24 h, read-out: LC50 (the source's name); procedure, shortened: as §1
[3] = Cytotoxicity against NQO1-deficient human HL60 cells assessed as cell viability after 24 hrs by MTT assay; assay type: cell-based, HL-60; settings: read-out: LC50; procedure, shortened: as §1
[4] = tested on: Staphylococcus aureus; experiment: Antibacterial activity against Staphylococcus aureus ATCC 25923 after 16 hrs by two-fold microdillution method; assay type: functional; settings: ATCC 25923, 16 h
[5] = tested on: A549; experiment: Ratio of LC50 for human A549 cells expressing NQO1 in presence of NQO1 inhibitor dicoumarol to LC50 for human A549 cells expressing NQO1 in absence of NQO1 inhibitor dicoumarol; assay type: functional
[6] = tested on: MCF7; experiment: Ratio of LC50 for human MCF7 cells expressing NQO1 in presence of NQO1 inhibitor dicoumarol to LC50 for human A549 cells expressing NQO1 in absence of NQO1 inhibitor dicoumarol; assay type: functional

Row | SMILES | CC50 [1] [nM] | CC50 [2] [nM] | CC50 at 24 h [3] [nM] | MIC [4] [µM] | RatioLC50 [5] | RatioLC50 [6]
1 | O=C1C(=O)c2c(nc3ccc(Cl)cn23)-c2ccccc21 | 2060 | 3410 | 10000 | 7 (≈ 1.98 µg/mL) | – | –
2 | O=C1C(=O)c2c(nc3ncccn23)-c2ccccc21 | 1600 | 800 | > 15000 | 8 (≈ 1.99 µg/mL) | – | –
3 | COc1ccc2nc3c(n2c1)C(=O)C(=O)c1ccccc1-3 | 3350 | 2100 | > 15000 | 14.3 (≈ 3.98 µg/mL) | – | –
4 | O=C1C(=O)c2c(nc3ccc4ccccc4n23)-c2ccccc21 | > 15000 | > 15000 | > 15000 | – | – | –
5 | O=C1C(=O)c2c(nc3ccc(Br)cn23)-c2ccccc21 | 3930 | 1390 | > 15000 | 6.1 (≈ 2 µg/mL) | – | –
6 | CN[C@@H]1[C@H](O[C@H]2[C@H](O[C@H]3[C@H](O)[C@@H](O)[C@H](N=C(N)N)[C@@H](O)[C@@H]3N=C(N)N)O[C@@H](C)[C@]2(O)C=O)O[C@@H](CO)[C@H](O)[C@H]1O [STREPTOMYCIN] | – | – | – | 5.4 (≈ 3.14 µg/mL) | – | –
7 | O=C1C(=O)c2c(nc3ccccn23)-c2ccc([N+](=O)[O-])cc21 | 120 | 280 | > 15000 | – | 3.3 | 3.6
8 | O=C1C(=O)c2c(nc3ccc(C(F)(F)F)cn23)-c2ccccc21 | 900 | 3780 | > 15000 | 6.3 (≈ 1.99 µg/mL) | – | –
9 | Cc1ccc2nc3c(n2c1)C(=O)C(=O)c1ccccc1-3 | 8340 | 3940 | > 15000 | 15.2 (≈ 3.99 µg/mL) | – | –
10 | O=C1C(=O)c2c(nc3ccc(F)cn23)-c2ccccc21 | 2030 | 1320 | 13000 | 15 (≈ 3.99 µg/mL) | – | –
11 | CC1(C)S[C@@H]2[C@H](NC(=O)[C@H](N)c3ccc(O)cc3)C(=O)N2[C@H]1C(=O)O [AMOXICILLIN] | – | – | – | 0.3 (≈ 0.11 µg/mL) | – | –
12 | Cc1cccn2c3c(nc12)-c1ccccc1C(=O)C3=O | 3400 | 1700 | > 15000 | 15.2 (≈ 3.99 µg/mL) | – | –
13 | O=C1C(=O)c2c(nc3ccc([N+](=O)[O-])cn23)-c2ccccc21 | 2300 | 1700 | > 15000 | – | – | –
14 | Cc1ccn2c3c(nc2c1)-c1ccccc1C(=O)C3=O | 1500 | 1250 | > 15000 | 15.2 (≈ 3.99 µg/mL) | – | –
15 | O=C1C(=O)c2c(nc3ccccn23)-c2ccccc21 | 670 | 510 | > 15000 | 16.1 (≈ 4 µg/mL) | 3.1 | 2.3
16 | COc1cccc2c1C(=O)c1c(O)c3c(c(O)c1C2=O)C[C@@](O)(C(=O)CO)C[C@@H]3O[C@H]1C[C@H](N)[C@H](O)[C@H](C)O1 [DOXORUBICIN] | 1170 | 1560 | 370 | – | – | –
